Bioassay records from PubChem.
Most compounds without a hit are left out; they make up all but 2.1% or so of the library.
SUMO1-SIM PPI: modulators of human SUMO1-mediated protein-protein interactions | inhibition, % at 20 µM | P63165 | actives 0.33% (n = 360,000) | SUMO1 binding to a labelled peptide, TR-FRET, 1 h; in the data active = inhibition above about 37%
Target sequence (P63165 whole entry, looked up): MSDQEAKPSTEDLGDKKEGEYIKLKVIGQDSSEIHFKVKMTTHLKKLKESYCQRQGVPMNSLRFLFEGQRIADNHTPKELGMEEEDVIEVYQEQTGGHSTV
LMPTP inh: LMPTP (human) inhibition | P24666 | recombinant LMPTP-A, OMFP fluorogenic substrate, fluorescence intensity | inhibition, % at 20 µM | actives 0.22% (n = 360,000);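 active = compounds that cut the enzyme signal by at least half of the control window in the single-dose screen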
Target sequence (P24666 whole entry, looked up): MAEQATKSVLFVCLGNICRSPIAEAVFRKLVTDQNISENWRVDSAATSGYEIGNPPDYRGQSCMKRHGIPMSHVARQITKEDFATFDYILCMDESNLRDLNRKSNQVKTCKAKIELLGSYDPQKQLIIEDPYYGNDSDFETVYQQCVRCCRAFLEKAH
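Material: LMPTP-A; amount: 0.625 nM enzyme; doses: single 20 µM dose; times: reaction 50 min, room temperature, dark; technique: fluorescence intensity of OMFP turnover product; benchmarks: no-enzyme and uninhibited controls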
STEP inh: STEP (human) phosphatase inhibition. P54829. recombinant STEP, OMFP fluorogenic substrate, fluorescence. inhibition, % at 20 µM. actives 0.25% (n = 360,000). AID 588621;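 active = inhibition at 20 µM, scaled per plate between control wells, above about 37%, limit read from the data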
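Material: STEP (striatal-enriched tyrosine phosphatase) enzyme, cell-free; Compound dosing: 20 µM single dose in 1% DMSO; Technique: fluorescence read at 480 nm ex / 540 nm em; Times: reaction 20 min, ambient temperature; Medium: 50 mM Bis-Tris pH 6.0 with 2.5 mM DTT and 0.005% Tween 20; Also added: OMFP at 25 µM.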
GRK2 inh: human GRK2 inhibition via aptamer displacement; P25098; bead flow cytometry, FAM-aptamer displacement from GRK2; inhibition of aptamer binding, % at 10 µM; actives 0.59% (n = 330,000); AID 488847;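 active = inhibition of aptamer binding above 40%, roughly 3 SD of noise, on plates passing a quality check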;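 also: median bead fluorescence of bound FAM aptamer so fluorescent compounds give negative values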
DNMT1 inh: blocks human DNA methyltransferase DNMT1 | inhibition (reported as % activation of signal), % at 10 µM | P26358 | actives 0.83% (n = 360,000) | DNMT1 molecular beacon, Hinp1I cleavage, fluorescence; in the data active = inhibition above about 50%
Scp-1 inhibitor: inhibitors of human Scp-1 phosphatase; Q9GZU7; Recombinant Scp1, phosphopeptide, malachite green phosphate absorbance; inhibition, % at 20 µM; actives 0.88% (n = 340,000); AID 493091;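 active = inhibition above about 50% at 20 µM, limit read from the data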
Target sequence (Q9GZU7 76-261 limits assumed): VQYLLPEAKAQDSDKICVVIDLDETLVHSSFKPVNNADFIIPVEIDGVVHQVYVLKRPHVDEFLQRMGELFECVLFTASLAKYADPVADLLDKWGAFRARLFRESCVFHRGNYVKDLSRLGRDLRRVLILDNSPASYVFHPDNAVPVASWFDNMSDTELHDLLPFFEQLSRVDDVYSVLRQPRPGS
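System: SCP-1 catalytic domain; Reagent: Phospho 17-mer peptide substrate; Doses: one concentration, 20 µM, with 1.0% DMSO; Incubation: 45 min room-temperature reaction, 5 min colour, 30 min stabiliser; Signal: Phosphate-binding colour reagent, absorbance read at 630 nm.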
Scp-1 conf: confirmation of human Scp-1 phosphatase inhibitors; shares compounds with Scp-1 inhibitor; recombinant SCP-1 catalytic domain, phosphate release, malachite green absorbance; inhibition, % at 20 µM; actives 61% (n = 2,500)
MG interference: interferes with malachite green readout, flagging false Scp-1 hits; shares compounds with Scp-1 inhibitor; Colorimetric interference counterscreen, malachite green absorbance 630 nm; apparent inhibition (interference), % at 20 µM; 2,500 tested, under 10 active; AID 540313;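 also: compounds added after enzyme reaction finished so only phosphate colour detection is probed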
Scp1 DSF: Scp-1 (human) binding by thermal shift; shares compounds with Scp-1 inhibitor; Recombinant SCP1, Sypro Orange thermal shift Tm; thermal shift relative to vanadate control, % at 40 µM; actives 25% (n = 1,500); AID 540329;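 active = substances whose mean melting-temperature shift, as a percentage of the reference inhibitor's shift, reaches about 5.3%, limit read from the data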
Hits are given with their value; 0 = inactive; - = no result shown.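 The calls were made as follows, unless noted: active = inhibition of at least 30% at 20 µM; inactive = the rest.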

SMILES	SUMO1-SIM PPI	LMPTP inh	STEP inh	GRK2 inh	DNMT1 inh	Scp-1 inhibitor	Scp-1 conf	MG interference	others
CCOC(=O)N1CCN(C(=O)C(=O)c2cn(CC(=O)N3CCCCCC3)c3ccccc23)CC1	0	0	0	0	0	0	-	-
CCNC(=O)C1CCCN(C(=O)c2cccc(OC(F)(F)F)c2)CC1 (stereo not given)	0	0	0	-	0	-	-	-
Cn1nc(C(=O)OCC(=O)NCc2ccc(Cl)cc2Cl)c2ccccc2c1=O	0	0	0	-	0	-	-	-
COc1ccc(NS(=O)(=O)c2cccc(C(=O)NNC(=O)c3cccn3C)c2)cc1	0	0	0	0	0	62.6	64.8	0	Scp1 DSF=6.8
CCCCCCn1cc(CN2CC(N(C)CCC)CS2(=O)=O)nn1 (stereo not given)	0	0	-	-	-	-	-	-
Cc1cccc(N2CCN(C(=O)COc3noc4nc(C)cc(C)c34)CC2C)c1 (stereo not given)	0	0	0	-	0	-	-	-
Cc1ccc(S(=O)(=O)N2C[C@H]3C(=O)C[C@@H](c4ccccc4)N(S(=O)(=O)c4ccc(Br)cc4)[C@H]3C[C@H]2c2ccccc2)cc1	0	0	0	-	0	-	-	-
COC(=O)[C@@]12C[C@@H](CC(=O)N3CCN(C(=O)c4ccco4)CC3)C(=O)N(Cc3cccc4ccccc34)C1=CCC(C)(C)C2	0	0	-	-	-	-	-	-
O=C1CNC(=O)/C1=C\N1CCN(C(c2ccccc2)c2ccccc2)CC1	0	0	0	0	0	55	0	0
CC(Oc1cccc([N+](=O)[O-])c1)C(=O)NCCC1=CCCCC1 (stereo not given)	0	0	0	0	0	59	0	0
CCOc1cc(/C=N/Nc2nc(Nc3ccccc3)nc(N3CCCCC3)n2)ccc1OCC(=O)O	0	0	0	0	0	0	-	-
COc1ccc2c(c1)c(=O)oc1c(C)c(OCc3ccc(C(=O)O)cc3)ccc12	45	58	41	0	0	93	58	0	Scp1 DSF=0
CC(C)Nc1nc(NCCOc2ccccc2)c2sccc2n1	0	0	0	-	0	-	-	-
CCCCOCCCNC(=O)C[C@@H]1C[C@@]2(C(=O)OC)CC(C)(C)CC=C2N(Cc2ccccc2)C1=O	0	0	-	-	-	-	-	-
O=C(O)C1Cc2ccccc2CN1C(=O)COc1ccc(Br)cc1 (stereo not given)	0	0	0	0	0	53.1	55.0	0	Scp1 DSF=0
O=C(O)c1ccc(-c2cccc(-c3nn4c(=O)cc(N5CCNCC5)nc4s3)c2)cc1	0	0	0	-	0	-	-	-
N#CCSc1ncnc2sc3c(c12)CCC3	0	0	0	0	0	68.1	0	0
Cc1ccc2c(c1)C1OCCC1C1N2C(=O)C2C(C(=O)O)C3C=CC21O3 (stereo not given)	0	0	0	0	0	77	34	0	Scp1 DSF=0
Cc1cccc(-c2nc(S(=O)(=O)c3ccccc3)c(N3CCOCC3)o2)c1	0	0	0	0	0	54	0	0
C[C@H](CO)N1C[C@H](C)[C@@H](CN(C)C(=O)Nc2ccccc2)Oc2ccc(NC(=O)Nc3ccccc3)cc2C1=O	0	0	0	0	0	70.8	0	0
C(=C\c1ccccc1)/CN1CCN(Cc2nc(Cc3ccccc3)no2)CC1	0	0	0	0	0	53	0	0
CC(=O)N1CCN(C(=O)CN2C(=O)NC(C)(c3ccc4ccccc4c3)C2=O)CC1 (stereo not given)	0	0	0	0	0	0	-	-
COc1ccc(CN2C(=O)C(CC(=O)NC3CCCC3)CC(C(=O)N3CCOCC3)=C2C)cc1 (stereo not given)	0	0	0	-	0	-	-	-
CC(C)OCCCN(C)C1CCN(S(=O)(=O)c2ccc(-c3ccc(=O)[nH]n3)s2)CC1	0	0	0	0	0	50.7	0	0
